From PubChem
An excerpt weighted towards active compounds, which were near 2.1% of everything screened.
DNMT1 inh – inhibitors of human DNMT1. inhibition (reported as % activation of signal), % at 10 µM. 0.83% of 360,000 active. DNMT1 molecular beacon, Hinp1I cleavage, fluorescence; in the data active means inhibition above about 50%
SUMO1-SIM PPI – SUMO1-SIM interaction modulation; inhibition, % at 20 µM; SUMO1 binding to a labelled peptide, TR-FRET, 1 h; AID 602429; 0.33% of 360,000 active; P63165; in the data active means inhibition above about 37%
Target sequence (P63165 whole entry, looked up): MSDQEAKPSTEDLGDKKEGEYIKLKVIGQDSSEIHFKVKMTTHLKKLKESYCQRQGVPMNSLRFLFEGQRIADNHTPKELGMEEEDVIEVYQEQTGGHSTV
GRK2 inh – human GRK2 inhibition via aptamer displacement. bead flow cytometry, FAM-aptamer displacement from GRK2. 0.59% of 330,000 active. inhibition of aptamer binding, % at 10 µM. P25098;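 active means inhibition of aptamer binding above 40%, roughly 3 SD of noise, on plates passing a quality check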;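 further: median bead fluorescence of bound FAM aptamer so fluorescent compounds give negative values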
STEP inh – inhibitors of human striatal-enriched phosphatase STEP; recombinant STEP, OMFP fluorogenic substrate, fluorescence; inhibition, % at 20 µM; 0.25% of 360,000 active; AID 588621; P54829;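 active means inhibition at 20 µM, scaled per plate between control wells, above about 37%, limit read from the data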;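 further: 0% = DMSO with enzyme and substrate and 100% = substrate only without enzyme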
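System: STEP phosphatase, cell-free reaction; Buffer or medium: Bis-Tris pH 6.0 buffer with DTT, detergent; Incubation: 20 min at room temperature, dark; Measured by: fluorescence, 480/540 nm.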
LMPTP inh – LMPTP (human) inhibition | inhibition, % at 20 µM | AID 651560 | 0.22% of 360,000 active | recombinant LMPTP-A, OMFP fluorogenic substrate, fluorescence intensity | P24666;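 active means compounds that cut the enzyme signal by at least half of the control window in the single-dose screen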;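 further: plate controls were DMSO wells with enzyme plus substrate for no effect and substrate without enzyme for full effect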
Target sequence (P24666 whole entry, looked up): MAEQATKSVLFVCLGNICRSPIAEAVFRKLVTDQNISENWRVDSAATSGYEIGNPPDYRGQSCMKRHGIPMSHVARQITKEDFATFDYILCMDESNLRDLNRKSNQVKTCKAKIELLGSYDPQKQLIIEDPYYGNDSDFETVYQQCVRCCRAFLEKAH
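Buffer or medium: Bis-Tris pH 6.0, DTT, detergent; Assay system: LMPTP-A enzyme; Quantity: 0.625 nM enzyme; Detection: endpoint fluorescence intensity; Times: 50 min dark incubation at room temperature; Controls: substrate-only low control, DMSO enzyme-plus-substrate high control; Doses: single 20 µM dose; Read-out: percent inhibition versus substrate-only and uninhibited controls; Reagent: 400 µM OMFP.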
Scp-1 inhibitor – Scp-1 (human) phosphatase inhibition; Q9GZU7; Recombinant Scp1, phosphopeptide, malachite green phosphate absorbance; inhibition, % at 20 µM; 0.88% of 340,000 active; AID 493091;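 active means inhibition above about 50% at 20 µM, limit read from the data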;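 further: plate controls were DMSO wells with enzyme for no effect and wells lacking enzyme for full effect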
Target sequence (Q9GZU7 76-261 limits assumed): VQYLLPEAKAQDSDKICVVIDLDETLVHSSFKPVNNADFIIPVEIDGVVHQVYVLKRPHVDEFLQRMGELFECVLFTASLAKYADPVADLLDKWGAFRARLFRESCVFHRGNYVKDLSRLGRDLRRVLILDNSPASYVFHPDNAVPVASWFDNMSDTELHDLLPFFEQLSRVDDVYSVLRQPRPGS
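Assay system: SCP-1 catalytic fragment, aa 76-261 | Buffer or medium: Tris acetate buffer pH 5.5 with MgCl2 and Tween-20 | Compound: One concentration, 20 µM, with 1.0% DMSO | Also added: Phospho 17-mer peptide substrate | Signal: Absorbance at 630 nm | Incubation: 45 min enzyme reaction at room temperature | Measure: % inhibition of SCP-1 phosphate liberation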
DNMT1 confirm – DNMT1 inhibition confirmation, single concentration. shares compounds with DNMT1 inh. DNMT1 molecular beacon HinP1I cleavage, fluorescence. inhibition, % at 10 µM. 8% of 2,300 active. AID 602385;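 active means average inhibition of at least 30% in the single-concentration confirmation test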
Beacon interf – counter-screen for DNMT1 inhibitors: spectral interference | shares compounds with DNMT1 inh | DNMT1 molecular beacon spectral interference counterscreen, fluorescence 485/520 | activation (fluorescence interference), % at 10 µM | 1% of 2,300 active;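 active means activation of at least 30% at 10 µM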;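 further: DNMT1 catalytic domain with a HinP1I cleavage step and a FAM/dabcyl DNA beacon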
An asterisk follows results filed as active; . = no result given.

SMILES	DNMT1 inh	SUMO1-SIM PPI	GRK2 inh	STEP inh	LMPTP inh	Scp-1 inhibitor	DNMT1 confirm	Beacon interf
O=C(COC(=O)Cc1ccsc1)Nc1ccc(Cl)c(S(=O)(=O)N2CCOCC2)c1	77*	-2	0	-2	0	-5	1	3
CCc1c(C)nc2cc(-c3ccc(Cl)cc3)[nH]n2c1=O	2	6	3	2	1	-7	.	.
CCOC(=O)c1c(NC(=O)CSc2nnc(C)o2)sc(C)c1C	59*	1	1	4	-1	-4	3	1
COc1ccc(C)cc1N1CC(C(=O)Nc2cccc(C(=O)NC3CC3)c2)CC1=O (stereo not given)	-3	-3	.	-2	-2	.	.	.
Cc1ccc(C(=O)Nc2ccc(S(=O)(=O)N3CCN(C)CC3)cc2)cc1	67*	0	0	0	0	-12	5	4
COc1ccc(/C(C)=N/Nc2ccc(C(=O)O)cc2)c(OC)c1	56*	0	1	-2	-2	-2	1	5
O=[N+]([O-])c1ccc(COc2cccc(CNc3ccc(Br)cc3)c2)cc1	71*	-6	4	2	5	-1	5	6
Cn1c(SCC(=O)Nc2ccccc2)nc2ccccc2c1=O	0	0	0	-1	-2	3	.	.
Cc1c(C(=O)NC2CC(C)(C)NC(C)(C)C2)oc2c(Cl)cccc12	2	-5	.	-4	-1	.	.	.
Cc1ccccc1Cn1nc(C)c(NC(=O)c2nc3n(n2)C(C(F)F)CC(C)N3)c1C (stereo not given)	-2	0	1	-3	-1	-7	.	.
Cc1ccc([C@H]2C[C@H](O)[C@@H](n3cc(C4CC4)nn3)CN2Cc2cccs2)cc1	0	3	.	-3	1	.	.	.
C=CCn1c(SCC(=O)Nc2ccc(-c3nc4ccc(C)cc4s3)cc2)nnc1-c1ccccc1	74*	7	4	10	7	61*	5	-3
CCOc1cc(/C=C2/NC(=S)NC2=O)ccc1OCc1ccc([N+](=O)[O-])cc1	52*	-6	0	8	21	0	3	9
Cc1noc(C)c1NC(=O)Nc1ccc2c(c1)C(=O)N([C@H](C)CO)C[C@H](C)[C@@H](CN(C)C(=O)Nc1c(C)noc1C)O2	-6	0	5	1	-2	-8	.	.
Cc1nn(-c2cccc(Cl)c2)c2nc(-c3ccco3)cc(C(=O)O)c12	71*	40*	1	-1	0	14	3	2
O=C(CCN1C(=O)c2ccccc2C1=O)N1CCN(C(=O)c2ccccc2)CC1	1	-5	4	-8	-1	-5	.	.
O=C(OCc1cc(=O)n2ccsc2n1)c1ccccc1NCCO	59*	11	5	5	4	59*	4	3
Cc1ccc(CCNC(=O)CSCc2ccc(F)cc2)cc1	-1	4	2	-2	1	-14	.	.
COc1ccc(-c2ccc(C#N)c(SCC(=O)Nc3sc4c(c3C#N)CCC4)n2)cc1OC	61*	2	2	1	-1	-1	-3	-4
CCc1cc2c(=O)n3c(nc2s1)-c1[nH]c2ccc(OC)cc2c1CC3	76*	-2	1	1	2	2	5	5
COc1ccccc1Cc1c(-c2ccco2)nc2ccc(Br)cn12	71*	12	.	2	11	.	3	4
COc1ccc(/C=C2/SC(=O)N(CCC(=O)Nc3ccccc3)C2=O)cc1OC	62*	-5	0	1	0	3	2	3
O=C1NC(=O)/C(=C/c2ccc(-c3cc(C(=O)O)ccc3Cl)o2)S1	30	12	14	22	-6	29	.	.
CCCCCNC(=O)C(c1ccncc1)n1c(=O)c(-c2cc3ccccc3[nH]2)nc2ccccc21 (stereo not given)	.	-9	.	.	4	.	.	.
COc1ccc(S(=O)(=O)CCC(=O)NCc2ccc(C)o2)cc1	2	0	6	-1	0	3	.	.
O=C(O)c1cc(-c2cc3ccccc3o2)nn1-c1ccccc1	6	0	0	9	0	-3	.	.
